This passage reports inhibition and IC50 results from PubChem BioAssay AID602209 (Southern Research Specialized Biocontainment Screening …, 2012).

Active and inactive are the calls of the source.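 How the source made its calls: active means inhibition of 30% or more at any tested concentration; inactive means the rest.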

The test deals with M17 leucyl aminopeptidase (Plasmodium falciparum 3D7). The test can be described thus: Inhibition of P. falciparum M17 aminopeptidase – biochemical, QFRET, set 2, counter-screen for PfM1AAP inhibitor project, dose response (AID 602209). The note with it: recombinant PfM17LAP, H-Leu-NHMec fluorogenic cleavage. In short, it runs like this: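 Test system: Recombinant Plasmodium falciparum M17 leucine aminopeptidase enzyme | Amount: Recombinant PfM17LAP enzyme at 5 µg/mL final | Read-out: % inhibition and IC50 via 4-parameter fit | Compound: 100–0.2 µM, 2-fold dilutions | Repeats: Triplicate | Detection: Fluorescence of released NHMec leaving group | Timing: Reaction 90 min, room temperature | Buffer or medium: Tris-HCl pH 7.5 plus CoCl2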

As for `CC[C@H](C)[C@H](NS(=O)(=O)c1ccc(Br)s1)C(=O)NCc1ccc2c(c1)OCO2`, the inhibition entry (at 100 µM (top of the series)) was “inactive”.
For `O=C(NCc1ccc(F)cc1)C1CCN(S(=O)(=O)c2ccc(Br)s2)CC1`, the half-inhibitory concentration (IC50) is 8.81 µM.
Consider `CC[C@H](C)[C@H](NS(=O)(=O)c1ccc(Br)s1)C(=O)NCc1ccc(Cl)cc1`, for which, under “at 100 µM (top of the series)”, the inhibition entry was “inactive”.
Consider `O=C(NCc1ccc2c(c1)OCO2)C1CCN(S(=O)(=O)c2ccc(Br)s2)CC1`, for which the IC50 is 3.57 µM.
In the case of `CC[C@H](C)[C@H](NC(=O)c1ccc(C(C)(C)C)cc1)C(=O)NCc1ccc(Cl)cc1`, the inhibition entry (at 100 µM (top of the series)) is “inactive”.
`CC[C@H](C)[C@H](NC(=O)c1ccc(C(C)(C)C)cc1)C(=O)NCc1ccc2c(c1)OCO2`: the inhibition result (at 1.56 µM (top of the series)) was “inactive”.
For the compound `O=C(NCc1ccc(Cl)cc1)C1CCN(S(=O)(=O)c2ccc(Br)s2)CC1`, the IC50 is 38.9 µM.
Same read-out and setting: the figure for `O=C(NCc1ccccc1)C1CCN(S(=O)(=O)c2ccc(Br)s2)CC1` is 3.52 µM.
